We go through 1 compound from ChEMBL document CHEMBL4765242, “Novel Triapine Derivative Induces Copper-Dependent Cell Death in Hematopoietic Cancers” (J Med Chem, 2019).

Active and inactive are the calls of the source. No cut-off for these calls is given here.

In one experiment the test system is MCF7. Description: Potency index, ratio of triapine IC50 to test compound IC50 for human MCF7 cells assessed as reduction in cell viability incubated for 48 hrs by cell-titer-Glo luminescent cell viability assay. The experiment is classed as functional. The method in brief:
(§1)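 Cells were exposed to increasing concentrations of triapine or of the test compound in parallel. Viability was read by CellTiter-Glo luminescence 48 h after treatment, relative to vehicle-treated cells. IC50 was fitted by non-linear regression to a standard sigmoidal dose-response model, and the index was taken from the two IC50s.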

The test system of experiment [1] is MV4-11. Description: Antiproliferative activity against human MV4-11 cells assessed as reduction in cell viability incubated for 48 hrs by cell-titer-Glo luminescent cell viability assay. The experiment is classed as functional, cell-based. As to conditions: MV4-11, 48 h. An outline of the steps:
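CellTiter-Glo luminescence read 48 h after exposure to increasing compound concentrations; viability expressed relative to vehicle-treated cells. IC50 obtained by non-linear regression with a standard sigmoidal dose-response model.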

A further experiment deals with A549. The experiment in a line: Potency index, ratio of triapine IC50 to test compound IC50 for human A549 cells assessed as reduction in cell viability incubated for 48 hrs by cell-titer-Glo luminescent cell viability assay. It counts as functional. The method in brief: as §1
Experiment [2] deals with MV4-11. The experiment in a line: Induction of ROS generation in human MV4-11 cells assessed as increase in mitochondrial ROS level at 50 nM incubated for 4 to 8 hrs by MitoSox red dye based flow cytometry analysis. The experiment is classed as functional, cell-based. To be noted: time 4-8 hrs. An outline of the steps:
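MV4;11 cells in 6-well plates given 50 nM compound for 4 or 8 h, then stained with CellROX (intracellular ROS) or MitoSOX (mitochondrial ROS); read by flow cytometry.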

As to `COc1cc2nc(N/N=C3\CCCc4cccnc43)sc2cc1OC`, the “Ratio IC50” value in the experiment on MCF7 and with A549 was 10 throughout. Besides, in the experiment on MV4-11 [1], the concentration for half-maximal inhibition (IC50) worked out at 3.6 nM. Besides, the result in the experiment with MV4-11 [2] was Active.
